Reference: article PMC11143505 (Acta Pharmaceutica Sinica. B, 2024)

How the values were obtained:
[1] = test system: healthy C57 mice; experiment: Biosafety in healthy mice; assay type: in vivo; settings: 2 weeks daily; for blood cell counts: n = 5 or 6
How it was run: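 Body weight was recorded every 2 days. After two weeks, blood was collected and blood cell counts were run on an automated veterinary haematology analyser.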

[2] = test system: STZ-induced diabetic mice; experiment: Glycemic control in STZ-induced type 1 diabetic mice with IPGTT; assay type: in vivo; settings: s.c.; for number of mice experiencing hypoglycemia within 4 h post-injection / time for blood glucose to drop to the normoglycemic range: n = 6; for time for blood glucose to drop to the normoglycemic range: fasted STZ diabetic mice; for response to the first glucose challenge (IPGTT): glucose 2 g/kg i.p. at 4.5 h
[3] = Pharmacokinetics; assay type: in vivo, mice; settings: n = 5; for delay of time to peak concentration: compared with insulin
[4] = test system: diabetic mice; experiment: Long-term efficacy in diabetic mice; assay type: in vivo; settings: for kidney Masson staining, amount of collagen fiber / kidney PAS staining: Day 14; for kidney H&E pathological features: Day 14, insulin 1 mg/kg, di-PEGylated insulin 3 mg/kg
How it was run: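 Diabetes was induced in C57BL/6 mice with STZ 50 mg/kg i.p. in 0.1 mol/L citrate pH 4.5 on 5 consecutive days; only mice with fasting glucose >16.7 mmol/L at 2 weeks were used. […] Serum glycated protein, CREA and BUN were measured by kit on Days 7 and 14. Day-14 kidneys were stained with H&E, PAS and Masson (200×). Dunnett-corrected ANOVA.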

[5] = Absorption and urine excretion of Cy7-labeled samples; assay type: in vivo, mice; settings: s.c., n = 3; for time at which fluorescence at the injected site was undetectable: live imaging
[6] = In vitro stability; assay type: physicochemical; settings: 1 mg/mL in PBS pH 7.4, 37 °C, 100 rpm, 80 h
[7] = Dynamic light scattering; assay type: physicochemical; settings: DLS in PBS, average of three measurements
[8] = test system: healthy C57BL/6 mice; experiment: Hypoglycemia effect in fasted healthy mice; assay type: in vivo; settings: for number of mice died from hypoglycemia / dose at which mice started to suffer from notable hypoglycemia: n = 6
How it was run: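 Tail-vein glucose was read by glucose meter at 30 min and 1–6 h. Hypoglycaemic effect was the area above the glycaemic curve and below 3.3 mmol/L. Survival was recorded at 10 U/kg. One-way ANOVA with Tukey test.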

[9] = target: insulin receptor (Mus musculus, UniProt P15208); experiment: Cell-based insulin receptor activation assay; settings: C2C12 cells, phospho-AKT (Ser473) HTRF; relative to native insulin = 100%
[10] = diabetic mice, Iso-insulin ELISA

Sequence of insulin receptor (P15208 28-748 limits assumed): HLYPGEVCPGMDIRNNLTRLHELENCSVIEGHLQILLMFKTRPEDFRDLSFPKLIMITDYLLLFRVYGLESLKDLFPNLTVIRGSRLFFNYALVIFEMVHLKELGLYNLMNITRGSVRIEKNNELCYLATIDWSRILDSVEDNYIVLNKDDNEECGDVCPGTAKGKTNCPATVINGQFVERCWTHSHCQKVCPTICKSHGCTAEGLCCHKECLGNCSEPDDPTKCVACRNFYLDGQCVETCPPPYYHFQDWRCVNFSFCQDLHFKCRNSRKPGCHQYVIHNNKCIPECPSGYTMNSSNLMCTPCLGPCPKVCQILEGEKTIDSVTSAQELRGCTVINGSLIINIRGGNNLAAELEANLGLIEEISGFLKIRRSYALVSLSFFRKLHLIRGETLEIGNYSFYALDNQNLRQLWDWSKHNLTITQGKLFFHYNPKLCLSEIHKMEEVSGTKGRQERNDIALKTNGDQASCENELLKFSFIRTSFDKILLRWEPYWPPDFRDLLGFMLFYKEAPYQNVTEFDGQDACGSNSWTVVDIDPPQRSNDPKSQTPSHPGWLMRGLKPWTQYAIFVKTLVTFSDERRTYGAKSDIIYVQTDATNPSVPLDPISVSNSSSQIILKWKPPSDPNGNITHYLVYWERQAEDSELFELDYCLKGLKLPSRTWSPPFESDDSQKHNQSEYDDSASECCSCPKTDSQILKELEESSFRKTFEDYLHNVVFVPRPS
Sequence of insulin receptor (P15208 753-1372 partner limits assumed): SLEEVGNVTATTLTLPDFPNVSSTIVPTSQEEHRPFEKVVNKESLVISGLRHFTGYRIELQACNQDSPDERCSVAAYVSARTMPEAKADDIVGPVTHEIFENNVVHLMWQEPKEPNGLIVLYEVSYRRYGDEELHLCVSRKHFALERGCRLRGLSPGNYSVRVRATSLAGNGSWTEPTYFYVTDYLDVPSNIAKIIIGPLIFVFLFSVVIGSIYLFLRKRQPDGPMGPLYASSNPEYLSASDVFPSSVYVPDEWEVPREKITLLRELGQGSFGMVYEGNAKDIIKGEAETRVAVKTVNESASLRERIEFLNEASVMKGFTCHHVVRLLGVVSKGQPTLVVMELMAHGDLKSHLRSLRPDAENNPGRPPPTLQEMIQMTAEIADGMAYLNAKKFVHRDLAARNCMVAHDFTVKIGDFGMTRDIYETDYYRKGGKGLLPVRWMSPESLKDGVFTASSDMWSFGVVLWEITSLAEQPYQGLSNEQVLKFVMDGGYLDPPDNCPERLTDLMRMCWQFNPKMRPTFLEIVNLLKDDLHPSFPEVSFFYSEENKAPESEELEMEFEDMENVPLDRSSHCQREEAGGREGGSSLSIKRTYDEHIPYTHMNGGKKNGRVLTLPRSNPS

Question: Which blood cell counts [1] does the source give for “di-PEGylated insulin: insulin conjugated with two PEG chains (MW 5000) at Lys B29 and Gly A1” here?
Answer: no noticeable change

Question: And the “number of mice experiencing hypoglycemia within 4 h post-injection” value ([2]; 5 U/kg, STZ diabetic mice)?
Answer: no mice

Question: And the “duration of blood glucose management after a single dose” value ([2]; 15 U/kg, STZ diabetic mice, three IPGTT 2 g/kg)?
Answer: over 13 h

Question: What about the “time at which serum concentration was still detected” value [3, 10] of the same substance?
Answer: 12 h

Question: And the “delay of time to peak concentration” value [3, 10]?
Answer: approximately 1 h

Question: And the “glycated serum protein (GSP) level” value ([4]; 2-week treatment, 3 mg/kg daily, n = 6)?
Answer: markedly reduced

Question: What about the “kidney Masson staining, amount of collagen fiber” value [4] of the same substance?
Answer: decreased

Question: What about the “kidney PAS staining” value [4] of the same substance?
Answer: preserved glomerular basement membrane

Question: And the “kidney H&E pathological features” value [4]?
Answer: somewhat attenuated

Question: What about the “time at which urine fluorescence signals could still be detected” value ([5]; Cy7 0.1 mg/kg) of the same substance?
Answer: 12 h

Question: And the “time at which fluorescence at the injected site was undetectable” value [5]?
Answer: 4 h

Question: What about the “change in transmittance after the assay” value [6] of the same substance?
Answer: less than 2%

Question: What about the hydrodynamic size [7] of the same substance?
Answer: 8.3 ± 1.1 nm

Question: What about the “hypoglycemia in healthy mice” value ([8]; s.c., 10 U/kg, fasted healthy mice, n = 6, threshold 3.3 mmol/L) of the same substance?
Answer: didn't suffer from hypoglycemia

Question: And the Emax [9]?
Answer: 63.5%

Question: Which “inflammatory cell infiltration in the skin at the injection site” value ([1]; H&E) does the source give for “insulin: Recombinant human insulin (26 U/mg) from Tonghua Dongbao Pharmaceutical [reference compound]” here?
Answer: No significant inflammatory cell infiltration

Question: And the blood cell counts [1]?
Answer: no noticeable change

Question: And the “number of mice experiencing hypoglycemia within 4 h post-injection” value ([2]; 5 U/kg, STZ diabetic mice)?
Answer: 5

Question: What about the “time for blood glucose to drop to the normoglycemic range” value ([2]; 5 U/kg) of the same substance?
Answer: ≤ 30 min

Question: What about the “response to the first glucose challenge (IPGTT)” value ([2]; 5 U/kg) of the same substance?
Answer: didn't show any efficacy in lowering blood glucose

Question: What about the “time at which serum concentration was essentially undetectable” value ([3]; healthy mice, insulin ELISA) of the same substance?
Answer: 4 h

Question: And the “kidney Masson staining, amount of collagen fiber” value [4]?
Answer: decreased

Question: What about the “kidney PAS staining” value [4] of the same substance?
Answer: thicker glomerular basement membrane and incomplete brush border

Question: What about the “kidney H&E pathological features” value [4] of the same substance?
Answer: somewhat attenuated

Question: What about the “fluorescence retention rate at the injected site” value ([5]; 4 h post-injection) of the same substance?
Answer: 50%

Question: And the “time of maximum urine fluorescence signal” value ([5]; Cy7 0.1 mg/kg, IVIS imaging of urine)?
Answer: 2 h

Question: What about the “time at which urine fluorescence was close to the background value” ([5]; Cy7 0.1 mg/kg) of the same substance?
Answer: 4 h

Question: What about the hydrodynamic size [7] of the same substance?
Answer: 4.1 ± 0.2 nm

Question: And the “number of mice died from hypoglycemia” value ([8]; s.c., 10 U/kg, healthy mice)?
Answer: 4

Question: And the “dose at which mice started to suffer from notable hypoglycemia” value ([8]; s.c., fasted healthy mice)?
Answer: 2 U/kg

Question: What about the Emax [9] of the same substance?
Answer: 100%

Question: Which “number of mice experiencing hypoglycemia within 4 h post-injection” value ([2]; 5 U/kg, STZ diabetic mice) does the source give for “mono-PEGylated insulin: insulin conjugated with one PEG chain (MW 5000) at Lys B29” here?
Answer: 4

Question: And the “time for blood glucose to drop to the normoglycemic range” value ([2]; 5 U/kg)?
Answer: ≤ 30 min

Question: And the “response to the following two additional IPGTTs” value ([2]; 5 U/kg, glucose 2 g/kg i.p. at 7.5 and 10.5 h)?
Answer: didn't exhibit glucose-lowering effects

Question: What about the “response to the first glucose challenge (IPGTT)” value ([2]; 5 U/kg) of the same substance?
Answer: moderate efficacy but failed to lower blood glucose to normoglycemic levels

Question: And the “delay of time to peak concentration” value [3, 10]?
Answer: approximately 1 h

Question: And the “time at which fluorescence at the injected site was undetectable” value [5]?
Answer: 4 h

Question: And the “increase in maximum tolerated dose” value ([8]; healthy mice, from area under the hypoglycemia line, 10 U/kg vs 1 U/kg insulin)?
Answer: didn't show a significant improvement

Question: And the “number of mice died from hypoglycemia” value ([8]; s.c., 10 U/kg, healthy mice)?
Answer: 5

Question: And the “dose at which mice started to suffer from notable hypoglycemia” value ([8]; s.c., fasted healthy mice)?
Answer: 2 U/kg

Question: What about the Emax [9] of the same substance?
Answer: 95.7%
